This assay has as its system Staphylococcus aureus. In words: Synergistic antibacterial activity against vancomycin-resistant Staphylococcus aureus HIP14300 assessed as fractional inhibitory concentration index incubated for 20 hrs in presence of vancomycin by checkerboard titration assay. In kind it is functional. The essentials:
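Checkerboard: VRSA HIP14300 as a 0.5 McFarland suspension diluted 1:100 in CAMHB, inoculated into twofold serial dilutions of disulfide and vancomycin, sealed, 20 h at 37 °C. Growth read by MTT staining with DMSO solubilization. ΣFIC = FIC1h + FICVAN; synergy ≤ 0.5, indifferent >0.5–≤4, antagonism >4.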

This passage reports FIC results from ChEMBL document CHEMBL4715813, “Allicin-inspired pyridyl disulfides as antimicrobial agents for multidrug-resistant Staphylococcus aureus” (Eur J Med Chem, 2018).

`CCCCCCCCSSc1ccccn1`: the FIC entry was “<=0.5”.
